PglD inh – PglD (C. jejuni) enzyme inhibition; purified PglD enzyme, DTNB colorimetric CoA detection; inhibition, % at 12.5 µM; hit rate 0.098% among 360,000; AID 602405; in the data active means inhibition above about 16%, passing the limit was not always enough
FGF22 binding – binders of recombinant human FGF22 by thermal shift | Q9HCT0 | SYPRO orange fluorescence; percent of sucrose octasulfate shift, DMSO zero | AID 651658 | activity (Tm shift, normalised), % at 9.99 µM | hit rate 1.5% among 340,000;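 active means mean Tm shift, scaled 0 neutral to 100 positive control, at about 1.3% or above, every replicate too, limit read from the data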
Target sequence (Q9HCT0 whole entry, looked up): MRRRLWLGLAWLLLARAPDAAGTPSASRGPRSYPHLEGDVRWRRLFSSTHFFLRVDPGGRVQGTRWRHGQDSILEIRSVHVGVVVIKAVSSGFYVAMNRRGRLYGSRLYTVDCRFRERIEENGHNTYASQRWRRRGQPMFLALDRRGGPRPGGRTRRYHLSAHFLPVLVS
Cneo AK release – causes C. neoformans cell lysis | adenylate kinase release luminescence, 4 h; normalised: neutral wells 0, clomiphene wells 100 | lysis activity, % at 15 µM | hit rate 0.2% among 360,000 | AID 651654;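 active means mean lysis activity across replicates of at least 80%, whatever share of replicates individually reach that level; inactive means mean lysis activity below 80%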
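read-out = cell lysis signal | test system = log-phase Cryptococcus neoformans yeast cells | input = cells at 5 × 10^6 per mL | medium = fresh YPD growth medium | signal = luminescent adenylate kinase detection reagent | timing = 4 h at 37 °C static, read 1 h later | dosing = single dose | controls = Clomiphene as positive lysis control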
PGC1a acetyl inh – PGC1a acetylation modulation, inhibitor mode; U2OS PGC1a acetylation, AlphaScreen anti-acetyl-lysine; with virally co-expressed GCN5 acetyltransferase; inhibition, % at 15.6 µM; hit rate 0.17% among 350,000; AID 651687;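 active means every replicate shows inhibition of at least 40%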;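 further: 0% = neutral control wells and 100% = positive control wells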
Vif imaging – inhibitors of HIV Vif; HEK293T cells, Vif self-association by quenched fluorescence, imaging, 24 h; inhibition, % at 7.49 µM; hit rate 0.35% among 340,000; in the data active means inhibition above about 50%, passing the limit was not always enough
rRNA inh HTS – inhibits bacterial ribosomal RNA function over humanized ribosomes; E. coli WT GFP vs humanized-ribosome RFP mutants, fluorescence, 24 h; active compounds read low; DMSO median 0, no signal -100; GFP signal change (wild-type ribosome), % (concentration not given with the values); hit rate 1.6% among 350,000; AID 720706;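 active means significant combined selectivity score with lowered wild-type GFP, culture density cut under 30%, mutant RFP and density less affected; inactive means any of these conditions unmet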
* hit, by the source's call; ! = not active in a repeat. Sampled rows, rich in hits. Any-hit rate of the full collection: about 2.9%.

Results for Cc1cc(/C=N/N2CCN(C)CC2)c(C)n1-c1ccccc1F ?
FGF22 binding: 43.8*; Vif imaging: 21.6; rRNA inh HTS: 8.4

How did CCCCN(C(=O)CCn1c(=O)oc2ccccc21)c1ccccc1 do in these assays?
PglD inh: -1.1; FGF22 binding: -0.5; Cneo AK release: -1.7; PGC1a acetyl inh: 3.3; Vif imaging: -7.4; rRNA inh HTS: -26.9*

How did O=C(O)CSCc1nc2ccccc2[nH]1 do in these assays?
PglD inh: 0.2; FGF22 binding: 43.6*; Cneo AK release: -5.6; PGC1a acetyl inh: -8.7; Vif imaging: -1.8; rRNA inh HTS: 8.5

Results for CCOC(=O)c1sc(/S(C)=N\S(=O)(=O)c2cccc(Cl)c2)c2c1CCC=C2 (configuration not stated) ?
FGF22 binding: 0.0; Vif imaging: -2.3; rRNA inh HTS: -19.1*

What do the screens show for `C[C@@H]1CCCCO[C@@H](CN(C)CC2CCCCC2)[C@H](C)CN([C@H](C)CO)C(=O)c2cc(NC(=O)Cc3ccccc3)ccc2O1`?
PglD inh: -0.4; FGF22 binding: -2.5; Cneo AK release: 55.2; PGC1a acetyl inh: 4.0; rRNA inh HTS: 3.0

What do the screens show for `O=C(Nc1cccc(Cl)c1)N1C[C@H]2[C@@H](c3ccccc31)[C@H](CO)N2CC1CCCCC1`?
PglD inh: 3.8; FGF22 binding: 0.2; Cneo AK release: -3.0; PGC1a acetyl inh: -1.5; rRNA inh HTS: -58.5*

Results for O=C(N/N=C/c1cc2c(cc1Br)OCO2)c1cccnc1 ?
FGF22 binding: 43.4*; Vif imaging: -2.5; rRNA inh HTS: 16.5

What do the screens show for `C[C@@H]1CN([C@@H](C)CO)C(=O)c2cccc(NC(=O)Nc3ccccc3)c2O[C@H]1CN(C)S(=O)(=O)c1cn(C)cn1`?
PglD inh: 2.7; FGF22 binding: 0.4; Cneo AK release: 96.7*; PGC1a acetyl inh: 9.5; rRNA inh HTS: 2.5

What do the screens show for `C=CC(COCc1ccccc1)N(C(=O)OC(C)(C)C)S(=O)(=O)c1ccccc1Br` (configuration not stated)?
PglD inh: 7.6; FGF22 binding: 0.1; Cneo AK release: 1.5; PGC1a acetyl inh: -8.2; rRNA inh HTS: 1.9

How did O=Cc1ccc2c(c1)CCN2Cc1ccccc1 do in these assays?
PglD inh: 2.3; FGF22 binding: 0.2; Cneo AK release: 0.5; Vif imaging: -19.4; rRNA inh HTS: -18.8*

Results for N#Cc1cccc(-c2ccc(C3[C@@H]4CN(Cc5ccccc5F)C[C@H]3N4)cc2)c1 (some centres not stated) ?
PGC1a acetyl inh: 47.6*!; rRNA inh HTS: -58.4

Results for C[C@H](CO)N1C[C@H](C)[C@@H](CN(C)S(C)(=O)=O)Oc2c(NC(=O)CCCN(C)C)cccc2C1=O ?
rRNA inh HTS: -0.9

How did Cc1ccc(-c2cc3ccccc3nc2N)cc1 do in these assays?
PglD inh: -7.7; FGF22 binding: 0.1; Cneo AK release: -1.0; PGC1a acetyl inh: 1.5; Vif imaging: -10.4; rRNA inh HTS: -18.0

Results for O=C(Cn1cc(C(=O)C(=O)N2CCOCC2)c2ccccc21)Nc1cccc(C(F)(F)F)c1 ?
PglD inh: 4.1; FGF22 binding: 0.1; Cneo AK release: 0.4; PGC1a acetyl inh: -5.6; Vif imaging: 70.2*; rRNA inh HTS: 1.2

How did COc1ccc(S(=O)(=O)Nc2ccccc2C(=O)NCc2cccnc2)cc1C do in these assays?
PglD inh: 5.4; FGF22 binding: -0.3; Cneo AK release: 1.1; PGC1a acetyl inh: -4.3; Vif imaging: 4.5; rRNA inh HTS: -3.0

What do the screens show for `S=C1NC2(CCCC2)N=C1c1ccccc1`?
FGF22 binding: 0.6; PGC1a acetyl inh: -2.6; Vif imaging: -1.8; rRNA inh HTS: 5.9

Results for COc1ccc(NC(=O)N(C)C[C@@H]2Oc3c(NS(=O)(=O)c4cn(C)cn4)cccc3C(=O)N([C@@H](C)CO)C[C@H]2C)cc1 ?
PglD inh: 1.4; FGF22 binding: 0.0; Cneo AK release: 0.9; PGC1a acetyl inh: 0.9; rRNA inh HTS: 4.2

Results for CCC1=NN(C(=O)c2ccc(Br)cc2)C(O)(c2ccc(C)cc2)C1 (configuration not stated) ?
FGF22 binding: 0.2; Vif imaging: -0.6; rRNA inh HTS: -30.2*

What do the screens show for `Cc1ccccc1OCCN1C(=O)c2ccccc2C1=O`?
PglD inh: -3.3; FGF22 binding: 0.3; Cneo AK release: -0.9; PGC1a acetyl inh: 5.2; Vif imaging: -1.0; rRNA inh HTS: 3.6

How did O/N=C(/c1ccccc1)c1cc2cc(Br)cc(Br)c2o1 do in these assays?
PglD inh: 7.8; FGF22 binding: -0.1; Cneo AK release: 3.0; PGC1a acetyl inh: -1.7; Vif imaging: -3.4; rRNA inh HTS: -22.9*

What do the screens show for `O=[N+]([O-])c1c(Nc2ccccc2O)cc(Cl)c2nonc12`?
PglD inh: -7.3; FGF22 binding: -0.1; Cneo AK release: -1.8; PGC1a acetyl inh: 26.7; Vif imaging: 0.8; rRNA inh HTS: -10.5

What do the screens show for `CCCCC(=O)Nc1ccc(NC(=O)c2cccs2)cn1`?
PGC1a acetyl inh: 48.8*; Vif imaging: 0.2

What do the screens show for `c1ccc(-c2nc3c4ccccc4ccn3c2CN2CCOCC2)cc1`?
PglD inh: 1.8; FGF22 binding: 0.0; Cneo AK release: -4.7; PGC1a acetyl inh: -1.1; Vif imaging: 4.3; rRNA inh HTS: -28.8*

How did Cc1c(CCOC(=O)c2ccccc2)sc[n+]1CC(=O)c1ccc(Br)cc1 do in these assays?
PglD inh: -3.6; Cneo AK release: 14.5; Vif imaging: 2.6; rRNA inh HTS: -47.9*

What do the screens show for `C[C@H](O)C#Cc1ccc2c(c1)O[C@H](CN(C)Cc1ccc(-c3ccccc3)cc1)[C@H](C)CN([C@@H](C)CO)S2(=O)=O`?
PglD inh: -5.0; FGF22 binding: -0.6; Cneo AK release: 21.1; PGC1a acetyl inh: -15.4; rRNA inh HTS: -4.3

How did COc1ccc(NC(=O)Nc2ccc3c(c2)C(=O)N([C@@H](C)CO)C[C@@H](C)[C@@H](CN(C)S(C)(=O)=O)OCCCC[C@@H](C)O3)cc1 do in these assays?
PglD inh: 0.2; FGF22 binding: -0.4; Cneo AK release: -1.9; PGC1a acetyl inh: -1.9; rRNA inh HTS: -1.5

What do the screens show for `CC(=O)OC1CCC2(C)C3CCC4(C)C(C(C)=O)CCC4C3CC3OC32C1` (configuration not stated)?
PglD inh: 1.5; FGF22 binding: 43.1*; Cneo AK release: -0.3; PGC1a acetyl inh: -5.5; Vif imaging: 18.6; rRNA inh HTS: -2.1

Results for CC(=O)c1sc2nc(CSc3nncn3C)[nH]c(=O)c2c1C ?
FGF22 binding: 43.8*; Vif imaging: -0.3

How did O=C(CNC(=O)C(c1ccccc1)c1ccccc1)N/N=C/c1ccc(O)c([N+](=O)[O-])c1 do in these assays?
PglD inh: 1.6; FGF22 binding: 0.4; Cneo AK release: -0.7; Vif imaging: 5.4; rRNA inh HTS: -19.8*

How did COc1cc(CNn2c(C)n[nH]c2=S)cc(Br)c1OCc1ccc(F)cc1 do in these assays?
FGF22 binding: -0.2; Vif imaging: 1.2; rRNA inh HTS: -29.2

What do the screens show for `C[C@@H]1CN([C@H](C)CO)S(=O)(=O)c2ccc(-c3cccnc3)cc2O[C@H]1CN(C)C(=O)C1CCCCC1`?
PglD inh: 2.2; FGF22 binding: 0.0; Cneo AK release: 0.2; PGC1a acetyl inh: 1.3; rRNA inh HTS: -7.2

How did COc1ccccc1C#Cc1ccc([C@H]2[C@H](CO)N3CCCCN(S(C)(=O)=O)C[C@@H]23)cc1 do in these assays?
PglD inh: -5.2; FGF22 binding: 0.3; Cneo AK release: 0.4; PGC1a acetyl inh: -6.1; rRNA inh HTS: 6.5
